Measured values as given in the EternaBench riboswitch data.

Assays:
MS2 coat protein [1] = assay: apparent Kd, MS2 coat protein; higher = weaker binding; RNA-MaP array; theophylline 2 mM where present
Method in brief: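 Apparent Kd: the median of filtered binding-curve fits from single clusters. Designs were transcribed on Illumina sequencing-chip clusters by stalled E. coli RNA polymerase and titrated with SNAP-549-labelled MS2 coat protein from 0.7 or 1.5 nM, doubling to 3 µM, in 100 mM Tris-HCl pH 7.5, 80 mM KCl, 4 mM MgCl2, BSA, DTT, yeast tRNA and Tween-20. Each series ran without and then with constant ligand, and green signal was normalised to red-channel RNA signal and control-cluster median Fmax.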

MS2 coat protein [2] = assay: apparent Kd, MS2 coat protein; higher = weaker binding; RNA-MaP array
Method in brief: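 Designed RNAs were transcribed on an Illumina sequencing chip from sequenced DNA templates. They were incubated at room temperature with fluorescently labeled MS2 coat protein at 1.5 nM to 3 μM, for 0.8–1.5 h at the lowest to 10–20 min at the highest concentrations, in Tris-HCl pH 7.5 buffer with KCl, MgCl2, BSA, DTT, tRNA and Tween20, with or without input ligand. Apparent Kd is the median of per-cluster binding-curve fits. Designs measured on fewer than 10 clusters were excluded.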

[3] = designed as: OFF switch for theophylline, no ligand
[4] = ligand present: theophylline, designed as: OFF switch for theophylline
[5] = designed as: ON switch for theophylline, no ligand
[6] = ligand present: theophylline, designed as: ON switch for theophylline
[7] = designed as: OFF switch for flavin mononucleotide, no ligand
[8] = ligand present: flavin mononucleotide, designed as: OFF switch for flavin mononucleotide
[9] = designed as: ON switch for flavin mononucleotide, no ligand
[10] = ligand present: flavin mononucleotide, designed as: ON switch for flavin mononucleotide

ACGUCCGGUUUACUCGUGGGCAUGGUCGAUACCAGUAUUUUAAUCUACCCUUGGCAGCGACAUGAGGAUCACCCAUGUGCGAAGA
apparent Kd (MS2 coat protein [1]; [3]): 0.0235 µM
apparent Kd (MS2 coat protein [1]; [4]): 0.0324 µM

ACGACGCAUAGUGAUACCAGUAGAACAUGAGGAUCACCCAUGUCUGUUAUGUACAAAUACUGCCCUUGGCAGCACUAUGCGUCAG
apparent Kd (MS2 coat protein [1]; [5]): 0.00979 µM
apparent Kd (MS2 coat protein [1]; [6]): 0.0107 µM

UCGUGUAAAACGGAUACCAGUGAGAAGGAUACAUGAGGAUCACCCAUGUGAGUUGAUCCACACCCUUGGCAGCUGUAUAUAUCUA
apparent Kd (MS2 coat protein [1]; [5]): 0.118 µM
apparent Kd (MS2 coat protein [1]; [6]): 0.706 µM

ACGUCCGGGUUAAUCGUGGGCAUGGUCGAUACCAGUAUUUUAAUCUACCCUUGGCAGCGACAUGAGGAUCACCCAUGUGCGAUGA
apparent Kd (MS2 coat protein [1]; [3]): 0.017 µM
apparent Kd (MS2 coat protein [1]; [4]): 0.0355 µM

ACGUCACGUUUACUCGUGGUUUCGUUCGAUACCAGUAGCGAGAGUUACCCUUGGCAGCGACAUGAGGAUCACCCAUGUACGAAGA
apparent Kd (MS2 coat protein [1]; [3]): 0.0131 µM
apparent Kd (MS2 coat protein [1]; [4]): 0.0272 µM

UGGCAGCACCUCAUGUGCUGCCAAGGUGAUACCAGCAUCGAAAGAUGCCCUUGGCAGCACCAACAUGAGGAUCACCCAUGUAAUA
apparent Kd (MS2 coat protein [1]; [5]): 0.165 µM
apparent Kd (MS2 coat protein [1]; [6]): 0.152 µM

GAUGAACUAUUCGAUACCAGACCACAUGAGGAUCACCCAUGUGUGUUUCGUCCUUAGCCGGUCCCUUGGCAGCGAAUAGUUUAUC
apparent Kd (MS2 coat protein [1]; [3]): 0.0202 µM
apparent Kd (MS2 coat protein [1]; [4]): 0.0303 µM

AAUAACAUGAGGAUCACCCAUGUAAAAGAUACCAGAGUGAUGAUCCUCCCUUGGCAGCUUAACGCUGAUUGGAAACAAUCAGCGA
apparent Kd (MS2 coat protein [1]; [5]): 0.147 µM
apparent Kd (MS2 coat protein [1]; [6]): 0.225 µM

UGUAACAUGAGGAUCACCCAUGUGAGUGAUACCAGACUAGUGUUGGUCCCUUGGCAGCACGCUGGACGAAUGUGUAGUCUAUGCG
apparent Kd (MS2 coat protein [1]; [5]): 0.0783 µM
apparent Kd (MS2 coat protein [1]; [6]): 0.0837 µM

AUACCUAAUGUUACAUUUUCCUUUUCAGAUACCAGACUUUACGUUGUCCCUUGGCAGCUGUAUCACAUGAGGAUCACCCAUGUUG
apparent Kd (MS2 coat protein [1]; [5]): 0.0166 µM
apparent Kd (MS2 coat protein [1]; [6]): 0.0169 µM

AGUGUUAUAACUGAUACCAGACUUGCGCUUAAACAUGAGGAUCACCCAUGUAAAAUGGUUGUCCCUUGGCAGCAGAAAAUACACA
apparent Kd (MS2 coat protein [1]; [5]): 0.0741 µM
apparent Kd (MS2 coat protein [1]; [6]): 0.0216 µM

AGCCCUGUGCUAGAUACCAGCUACAUGAGGAUCACCCAUGUGCGUCAGGACUGACUGUGUAGCCCUUGGCAGCUACUCGCAUGUA
apparent Kd (MS2 coat protein [1]; [3]): 0.0162 µM
apparent Kd (MS2 coat protein [1]; [4]): 0.0309 µM

AUAAGUAAUGUUACGUGUUUUAUUACAGAUACCAGACUAUACGUUGUCCCUUGGCAGCUGAAUUACAUGAGGAUCACCCAUGUUG
apparent Kd (MS2 coat protein [1]; [3]): 0.0151 µM
apparent Kd (MS2 coat protein [1]; [4]): 0.0173 µM

AAUAACAUGAGGAUCACCCAUGUAAAAGAUACCAGAGUGAUGAUCCUCCCUUGGCAGCUUAAACGCUAUUGAUUACAAUAGCGAA
apparent Kd (MS2 coat protein [1]; [5]): 0.0415 µM
apparent Kd (MS2 coat protein [1]; [6]): 0.144 µM

GAACAUGAGGAUCACCCAUGUGAGAAUGAUACCAGUAGAAGAAGAUGCCCUUGGCAGCGUGCGUGAGGAUCACCCAUGUAGGAGG
apparent Kd (MS2 coat protein [1]; [3]): 0.0242 µM
apparent Kd (MS2 coat protein [1]; [4]): 0.0279 µM

CGGUUUGUGAUGGAUACCAGCAGAGAAAAUGUUUAUCCUAACAUGAGGAUCACCCAUGUAUGCCCUUGGCAGCUGUUGUGGGCUG
apparent Kd (MS2 coat protein [1]; [3]): 0.0648 µM
apparent Kd (MS2 coat protein [1]; [4]): 0.0621 µM

UGACAUUGCUCAGAUACCAGACAUGAGGAUCACCCAUGUGCCAAAUACGUACAAAUAAAUGUCCCUUGGCAGCUGAGCAAUGUCU
apparent Kd (MS2 coat protein [1]; [3]): 0.0142 µM
apparent Kd (MS2 coat protein [1]; [4]): 0.266 µM

ACACCGAAAGGUGCAUUUUCCUUUUCAGAUACCAGACUUUACGUUGUCCCUUGGCAGCUGUAUCACAUGAGGAUCACCCAUGUUG
apparent Kd (MS2 coat protein [1]; [5]): 0.0164 µM
apparent Kd (MS2 coat protein [1]; [6]): 0.0176 µM

CCGUUUGAUCAGAAGGAACCAGUCGAACCAUGUGACAGACAUGAGGAUCACCCAUGUUCGCGCGGUUAGGAUAUGACAGCUCAG
apparent Kd (MS2 coat protein [2]; [7]): 0.0132 µM
apparent Kd (MS2 coat protein [2]; [8]): 0.0645 µM

GACCCUACGGAGAAGGCACCUACAUGAGGAUCACCCAUGUUUGAUCGUUUGCCGGACGGCUUACGUGAGGAUAUCCAGGUACAG
apparent Kd (MS2 coat protein [2]; [9]): 0.0148 µM
apparent Kd (MS2 coat protein [2]; [10]): 0.0072 µM

UUAGAGAGAGGAUAUACAGAGUAUCAACUCGGCGGACAAGAACAUGAGGAUCACCCAUGUAGAAGGCUCUCAGA
apparent Kd (MS2 coat protein [2]; [7]): 0.0186 µM
apparent Kd (MS2 coat protein [2]; [8]): 0.0671 µM

UGUAACGAAGGAUAUACAAGAAGACAAGUGCGGCAGUACGUACAUGAGGAUCACCCAUGUAGAAGGUCGAAGGC
apparent Kd (MS2 coat protein [2]; [7]): 0.00703 µM
apparent Kd (MS2 coat protein [2]; [8]): 0.00766 µM

GGCUGCGAUGGCGGAAAUUAUUUACAUAGGCGAGGACCGGUACGGCCGCCACUCGAACGUACAUGAGGAUCACCCAUGUGAUAAU
apparent Kd (MS2 coat protein [2]; designed as: ON switch for tryptophan, no ligand): 0.0718 µM
apparent Kd (MS2 coat protein [2]; ligand present: tryptophan, designed as: ON switch for tryptophan): 0.0265 µM

CGCCUACAUGAGGAUCACCCAUGUGAUGUUACGGUAGGAUAUAGAGCUGAGCCACUCUGCCUAGAAGGACCUAUAC
apparent Kd (MS2 coat protein [2]; [9]): 0.0688 µM
apparent Kd (MS2 coat protein [2]; [10]): 0.0373 µM

GAAGAAAAGUGAGGAUAUGGCAACCAGAUGACGCAAACAAUAAAACAUGAGGAUCACCCAUGUACCCAGAAGGCACCAAACAAA
apparent Kd (MS2 coat protein [2]; [9]): 0.0152 µM
apparent Kd (MS2 coat protein [2]; [10]): 0.00948 µM

ACACAUGAGGAUCACCCAUGUCGACGUUAGGCUCGUCGCGGCAGAAGGUGUGGCAUGGACACCCACAAGGAUAUGCAUGGGACU
apparent Kd (MS2 coat protein [2]; [9]): 0.174 µM
apparent Kd (MS2 coat protein [2]; [10]): 0.119 µM

GUUUACAAUGUCAGGAUAUCACAGCGUACAAAUGUUGAGAAGGGACAUGAGGAUCACCCAUGUACACACCUCUU
apparent Kd (MS2 coat protein [2]; [7]): 0.00804 µM
apparent Kd (MS2 coat protein [2]; [8]): 0.00929 µM

CUCACUAAGCUUUAGGAUAUAGACACUGGCACAUGAGGAUCACCCAUGUUCAACAAGGCGGAUAACUAGAAGGAAAGUAACCUUUU
apparent Kd (MS2 coat protein [2]; [9]): 0.0119 µM
apparent Kd (MS2 coat protein [2]; [10]): 0.00964 µM

GUUCCCAUAUCAGGAUAUAUUUCACAUGAGGAUCACCCAUGUUACCCGUGAAGUCGACUCUAUGUAUAGAAGGGAUGAUGGGCC
apparent Kd (MS2 coat protein [2]; [7]): 0.0554 µM
apparent Kd (MS2 coat protein [2]; [8]): 0.0437 µM

ACAAAAUAGCUAGGAUAUCGUACGAAUUGACAUUUUUAGCAAACAUGAGGAUCACCCAUGUCCUACGAGAAGGAGCUUAUGAAG
apparent Kd (MS2 coat protein [2]; [7]): 0.0143 µM
apparent Kd (MS2 coat protein [2]; [8]): 0.00755 µM

CGUAUGUGAGGAUAUCCGAAACUAUUUACCAAAUUAUAAGUGGAGAAGGCACAUGAGGAUCACCCAUGUGAUGG
apparent Kd (MS2 coat protein [2]; [7]): 0.0115 µM
apparent Kd (MS2 coat protein [2]; [8]): 0.0246 µM

AAUACAUGAGGAUCACCCAUGUUGACAUCAUGAGCCAACCUUAGAAGGACUUUAAUGACGCUCGAGUAGGAUAUAAGGCAAGUU
apparent Kd (MS2 coat protein [2]; [9]): 0.0137 µM
apparent Kd (MS2 coat protein [2]; [10]): 0.012 µM

UGGCGCUGUGCAGGAUAUAUCAAUUAGAACAGGGCGCAGGGUAGAAACAUGAGGAUCACCCAUGUAUAGAAGGGCACAGUAGGU
apparent Kd (MS2 coat protein [2]; [7]): 0.0531 µM
apparent Kd (MS2 coat protein [2]; [8]): 0.0497 µM

ACGAAGUGAGGAUAUACAUGAGGAUCACCCAUGUGCCCAGGGUGUGAUUGUAAAGAACGUAGAAGGCACAAUAG
apparent Kd (MS2 coat protein [2]; [7]): 0.594 µM
apparent Kd (MS2 coat protein [2]; [8]): 0.132 µM

CCGUUUCGGACAAGCAACACAUGAGGAUCACCCAUGUCAAUCUAGGAUAUCAUAAGGAUAUAACGUGAGAAGGAGAGCGACAGG
apparent Kd (MS2 coat protein [2]; [7]): 0.0332 µM
apparent Kd (MS2 coat protein [2]; [8]): 0.0244 µM

GCAUACGGAUAGAAGGAACUCUACGAUACGACAUGAGGAUCACCCAUGUAAUAUCAGUUAAACGGUUAGGAUAUAUGGGUAGUC
apparent Kd (MS2 coat protein [2]; [9]): 0.0816 µM
apparent Kd (MS2 coat protein [2]; [10]): 0.0419 µM

AAUUCAAGGGUUAGGAUAUUCAAUAUAAAAUACUAGAAGAAGGAACAUGAGGAUCACCCAUGUUAUAGUGAUCU
apparent Kd (MS2 coat protein [2]; [7]): 0.0272 µM
apparent Kd (MS2 coat protein [2]; [8]): 0.0321 µM

UUCUACUAGUGACACUACUAGACAUGAGGAUCACCCAUGUCAGAGGAUAUGGAAAGACAUUAUUACCAGAAGGCUGCCAAGGUA
apparent Kd (MS2 coat protein [2]; [9]): 0.0156 µM
apparent Kd (MS2 coat protein [2]; [10]): 0.015 µM

ACUCGACAUGAGGAUCACCCAUGUCAGGAUAUCUGAGUGUGGCCUCCUACUAAACUAUAGAGAAGGGACAAUGG
apparent Kd (MS2 coat protein [2]; [7]): 0.0103 µM
apparent Kd (MS2 coat protein [2]; [8]): 0.011 µM

UUGGGACAUGAGGAUCACCCAUGUCAGGAUAUAUAUAAUCUGCGCGACGAGGGAUACAAUAGAAGGGACAACGG
apparent Kd (MS2 coat protein [2]; [7]): 0.0182 µM
apparent Kd (MS2 coat protein [2]; [8]): 0.0151 µM

GGUUUGAACAAGAAGGUGAGUCACGAGACCCUGGGAUCUCGGGACAUGAGGAUCACCCAUGUCGUCAAGGAUAUUGUGGUGUUU
apparent Kd (MS2 coat protein [2]; [9]): 0.769 µM
apparent Kd (MS2 coat protein [2]; [10]): 0.191 µM
